Source: ChEMBL document CHEMBL1909619, “Synthesis and Toll-like receptor 4 (TLR4) activity of phosphatidylinositol dimannoside analogues” (J Med Chem, 2011)
The source made the active and inactive calls. The calls are words filed in the database; no cut-off is given here.

Experiments:
[1] = target: T1, Toll-like receptor 4 (Mus musculus) (UniProt Q9QUK6); test: Agonist activity at TLR4 in thioglycollate-elicited mouse peritoneal macrophages assessed as induction of IL-6 production in after 18 hrs by ELISA; assay type: functional
T1 sequence (whole entry): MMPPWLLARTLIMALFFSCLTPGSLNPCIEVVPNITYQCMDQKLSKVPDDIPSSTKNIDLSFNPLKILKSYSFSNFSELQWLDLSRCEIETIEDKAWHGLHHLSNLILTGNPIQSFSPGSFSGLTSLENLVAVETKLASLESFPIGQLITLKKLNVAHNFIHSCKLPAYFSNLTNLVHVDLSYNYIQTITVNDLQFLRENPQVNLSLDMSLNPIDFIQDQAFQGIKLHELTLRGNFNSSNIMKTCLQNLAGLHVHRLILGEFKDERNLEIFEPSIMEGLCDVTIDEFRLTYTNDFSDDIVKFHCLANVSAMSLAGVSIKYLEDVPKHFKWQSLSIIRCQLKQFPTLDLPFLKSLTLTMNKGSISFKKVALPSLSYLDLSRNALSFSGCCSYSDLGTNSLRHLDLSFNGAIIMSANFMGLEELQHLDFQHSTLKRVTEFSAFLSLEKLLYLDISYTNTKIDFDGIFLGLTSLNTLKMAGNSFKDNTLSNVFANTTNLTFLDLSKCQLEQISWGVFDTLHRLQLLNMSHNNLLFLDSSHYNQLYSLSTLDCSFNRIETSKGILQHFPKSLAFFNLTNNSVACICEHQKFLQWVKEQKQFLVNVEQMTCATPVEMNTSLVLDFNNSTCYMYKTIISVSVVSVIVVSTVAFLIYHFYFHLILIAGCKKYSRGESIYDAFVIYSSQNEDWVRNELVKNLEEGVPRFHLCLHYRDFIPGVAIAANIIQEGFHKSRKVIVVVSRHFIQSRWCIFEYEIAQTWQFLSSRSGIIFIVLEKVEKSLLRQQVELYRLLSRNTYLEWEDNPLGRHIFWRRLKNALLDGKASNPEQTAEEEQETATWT
Outline: (§1)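 Thioglycollate-elicited mouse peritoneal macrophages were plated at 2×10^5 cells/well in RPMI-1640 with 10% fetal calf serum and penicillin-streptomycin. They were incubated 18 h at 37°C, 5% CO2 with compound, with or without 10 ng/ml LPS. IL-6 in the supernatant was measured by ELISA. Data are representative of at least two replicate experiments, and significance was tested by ANOVA.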

Toll-like receptor 4 = target: T2, Toll-like receptor 4 (Mus musculus, UniProt Q9QUK6); test: (§2) Inhibition of LPS-induced TLR4 activation in thioglycollate-elicited mouse peritoneal macrophages assessed as inhibition of IL-6 production after 18 hrs by ELISA; outline: as §1
T2 sequence (Q9QUK6 whole entry): T1 sequence (whole entry)

[2] = Cytotoxicity against mouse peritoneal macrophages assessed as cell viability by trypan blue exclusion assay; assay type: cell-based; conditions: peritoneal macrophage cell
Outline: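 Thioglycollate-elicited mouse peritoneal macrophages were plated at 2×10^5 cells/well in supplemented RPMI-1640. They were exposed to compound, with or without 10 ng/ml LPS, for 18 h at 37°C, 5% CO2. Viability was then scored by trypan blue exclusion.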

[3] = target: T1, Toll-like receptor 4 (Mus musculus); test: Enhancement of LPS-induced TLR4 activation in mouse peritoneal macrophages assessed as IL-6 production at 0.6 to 19.2 uM after 18 hrs by ELISA; outline: as §1
Macrophage = test: Induction of IL-6 production in TLR4-deficient mouse macrophages; assay type: functional, cell-based
[4] = target: Toll-like receptor 4 (Homo sapiens) (UniProt O00206); test: Partial agonist activity at TLR4 transfected in Sf9 insect cells assessed as inhibition of LPS-mediated sTLR4/MD2 homodimerization after 1 hr by native PAGE; assay type: functional, cell-based
Sequence of Toll-like receptor 4 (Homo sapiens) (O00206 whole entry, the tested form may be a part): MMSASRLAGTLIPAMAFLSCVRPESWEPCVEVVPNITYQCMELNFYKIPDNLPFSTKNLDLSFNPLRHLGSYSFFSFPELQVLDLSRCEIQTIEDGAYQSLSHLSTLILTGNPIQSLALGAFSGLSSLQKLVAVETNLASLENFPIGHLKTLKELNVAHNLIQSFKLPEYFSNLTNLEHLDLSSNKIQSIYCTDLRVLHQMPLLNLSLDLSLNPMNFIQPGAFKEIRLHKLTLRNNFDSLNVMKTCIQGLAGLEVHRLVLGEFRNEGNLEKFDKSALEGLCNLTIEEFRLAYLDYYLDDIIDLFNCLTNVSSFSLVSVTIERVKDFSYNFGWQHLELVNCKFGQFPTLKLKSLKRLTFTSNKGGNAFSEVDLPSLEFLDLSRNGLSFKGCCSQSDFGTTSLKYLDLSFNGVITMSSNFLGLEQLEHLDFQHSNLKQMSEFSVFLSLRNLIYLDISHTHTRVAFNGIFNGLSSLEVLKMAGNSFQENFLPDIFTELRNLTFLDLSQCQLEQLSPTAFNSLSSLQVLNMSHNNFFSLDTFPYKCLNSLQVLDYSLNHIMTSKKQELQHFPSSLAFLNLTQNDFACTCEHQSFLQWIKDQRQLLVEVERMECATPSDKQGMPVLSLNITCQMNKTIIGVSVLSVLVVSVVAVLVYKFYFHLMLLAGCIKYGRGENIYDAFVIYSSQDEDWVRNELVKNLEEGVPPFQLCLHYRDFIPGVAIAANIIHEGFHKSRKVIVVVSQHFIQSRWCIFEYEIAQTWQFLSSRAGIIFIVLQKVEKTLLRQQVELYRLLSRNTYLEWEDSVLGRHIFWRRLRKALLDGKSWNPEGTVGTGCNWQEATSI
Outline: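 The sTLR4 ectodomain/MD-2 complex was co-expressed in Hi5 insect cells from baculovirus made in SF9 cells. It was purified by Ni-NTA and Strep-Tactin affinity, tag removal with thrombin, and size exclusion. After 1 h at room temperature, the mixture was resolved by native PAGE on a 4–20% gel at pH 8.8.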

Sf9 [5] = test: Binding affinity at MD1 transfected in Sf9 insect cells after 1 hr by native PAGE; assay type: cell-based
Outline: (§3)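 MD-1 was expressed by baculovirus and purified by Ni-NTA affinity, anion exchange and gel filtration. It was combined with compound and then LPS in 20 mM Hepes pH 7.4/150 mM NaCl. After 1 h at room temperature, the mixture was analysed by native PAGE on a 4–20% gradient gel at pH 8.8.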

Sf9 [6] = test: Competitive binding affinity at MD1 transfected in Sf9 insect cells after 1 hr by native PAGE in presence of LPS; assay type: cell-based; outline: as §3
[7] = target: T1, Toll-like receptor 4 (Mus musculus); test: as §2; outline: as §1

Row | Structure (SMILES) | Activity [1] | IC50 (Toll-like receptor 4) | Activity [2] | Activity [3] | Activity (Macrophage) | Activity [4] | Activity (Sf9 [5]) | Activity (Sf9 [6]) | inhibition [7]
1 | CCCCCCCCCCCCCCCCOC[C@H](COP(=O)(O)O[C@@H]1[C@H](O[C@H]2O[C@H](CO)[C@@H](O)[C@H](O)[C@@H]2O)[C@H](O)[C@@H](O)[C@H](O)[C@H]1O[C@H]1O[C@H](CO)[C@@H](O)[C@H](O)[C@@H]1O)OCCCCCCCCCCCCCCCC | 494 pg/mL | 23.3 µM | Non-toxic |  |  |  |  |  | 
2 | CCCCCCCCCCCCCCCCOC[C@H](COP(=O)(O)O[C@@H]1[C@H](O[C@H]2O[C@H](CO)[C@@H](O)[C@H](O)[C@@H]2O)[C@H](O)[C@@H](O)[C@H](O)[C@H]1O[C@H]1O[C@H](CO)[C@@H](O)[C@H](O)[C@@H]1O)OC(=O)CCCCCCCCCCCCCCC | 1130 pg/mL | 28.8 µM | Non-toxic |  |  |  |  |  | 
3 | CCCCCCCCCCCCCCCCO[C@H](COC(=O)CCCCCCCCCCCCCCC)COP(=O)(O)O[C@@H]1[C@H](O[C@H]2O[C@H](COC(=O)CCCCCCCCCCCCCCC)[C@@H](O)[C@H](O)[C@@H]2O)[C@H](O)[C@@H](O)[C@H](O)[C@H]1O[C@H]1O[C@H](CO)[C@@H](O)[C@H](O)[C@@H]1O | 275 pg/mL |  | Non-toxic | Active |  |  |  |  | 
4 | CCCCCCCCCCCCCCCC(=O)OC[C@H](COP(=O)(O)O[C@@H]1[C@H](O[C@H]2O[C@H](CO)[C@@H](O)[C@H](O)[C@@H]2O)[C@H](O)[C@@H](O)[C@H](O)[C@H]1O[C@H]1O[C@H](CO)[C@@H](O)[C@H](O)[C@@H]1O)OC(=O)CCCCCCCCCCCCCCC | 817 pg/mL | 40.2 µM | Non-toxic |  | inactive | Active | Active | Dose-dependent effect | 
5 | CCCCCCCCCCCCCCCCO[C@H](COC(=O)CCCCCCCCCCCCCCC)COP(=O)(O)OC(CO[C@H]1O[C@H](CO)[C@@H](O)[C@H](O)[C@@H]1O)CO[C@H]1O[C@H](CO)[C@@H](O)[C@H](O)[C@@H]1O | 923 pg/mL | 42.8 µM | Non-toxic |  |  |  |  |  | 
6 | CCCCCCCCCCCCCCCCO[C@H](COC(=O)CCCCCCCCCCCCCCC)COP(=O)(O)O[C@@H]1[C@H](O[C@H]2O[C@H](CO)[C@@H](O)[C@H](O)[C@@H]2O)[C@H](O)[C@@H](O)[C@H](O)[C@H]1O[C@H]1O[C@H](CO)[C@@H](O)[C@H](O)[C@@H]1O | 1460 pg/mL | 30.3 µM | Non-toxic |  |  |  |  |  | Dose-dependent effect
7 | CCCCCCCCCCCCCCCC(=O)N[C@H](COC(=O)CCCCCCCCCCCCCCC)COP(=O)(O)O[C@@H]1[C@H](O[C@H]2O[C@H](CO)[C@@H](O)[C@H](O)[C@@H]2O)[C@H](O)[C@@H](O)[C@H](O)[C@H]1O[C@H]1O[C@H](CO)[C@@H](O)[C@H](O)[C@@H]1O | 664 pg/mL | 22.7 µM | Non-toxic |  |  |  |  |  | 
8 | CCCCCCCCCCCCCCCC(=O)OC[C@H](COP(=O)(O)OC(CO[C@H]1O[C@H](CO)[C@@H](O)[C@H](O)[C@@H]1O)CO[C@H]1O[C@H](CO)[C@@H](O)[C@H](O)[C@@H]1O)OC(=O)CCCCCCCCCCCCCCC | 143 pg/mL | 12.9 µM | Non-toxic |  |  |  |  |  | 
